Experimental data: ChEMBL document CHEMBL5335784, “Discovery of a novel 1,3,4-oxadiazol-2-one-based NLRP3 inhibitor as a pharmacological agent to mitigate cardiac and metabolic complications in an experimental model of diet-induced metaflammation” (Eur J Med Chem, 2023)
Activity calls are given as the source filed them. No cut-off for these calls is given here.

Legend:
[1] = Effect on left ventricular end diastolic pressure in high diet fed obese Wistar rat model at 20 mg/kg/day, ip administered for 4 weeks (reference value: 6+/-0.2 mm Hg); type: toxicity, organism-based; details: in vivo, 672 h
[2] = tested on: Rattus norvegicus; experiment: Antiinflammatory activity against high fat diet fed-induced metaflammation Wistar rat model assessed as reduction in HFD-induced anthropometric alterations by measuring reduction in perirenal fat deposition at 20 mg/kg/day, ip administered for 4 weeks; type: functional, organism-based
How it was run: (§1)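 Male Wistar rats on high-fat diet (60% kcal fat) or standard diet for 12 weeks; 20 mg/kg/day i.p. or vehicle (saline, 2% DMSO, 5% Cremophor-EL) over the last 28 days. Body weight recorded weekly. After sacrifice, abdominal, epididymal, retroperitoneal and perirenal fat, liver and heart excised and weighed. Cardiac somatic index = heart weight/body weight ×100. n=6–7 per group.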

[3] = tested on: Rattus norvegicus; experiment: (§2) Cardioprotective activity against ischemia/reperfusion-induced myocardial injury and high diet fed obese Wistar rat model assessed as decrease in LDH activity in coronary effluents at 20 mg/kg/day, ip administered for 4 weeks followed by excised heart exposed to global ischemia for 30 mins and reperfusion for 120 mins and measured during first 10 mins of reperfusion by spectrophotometric analysis; type: functional, organism-based
How it was run: (§3)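 HFD or SD rats, dosed 20 mg/kg/day i.p. for the final 28 days, anaesthetised with ethyl carbamate (2 g/kg i.p.). Hearts Langendorff-perfused with Krebs–Henseleit buffer (pH 7.4, 37 °C, 12 ml/min); 40 min stabilization, 30 min global no-flow ischemia, 120 min reperfusion. Coronary effluent collected on ice before ischemia and at 10, 20, 30 min reperfusion; LDH activity by McQueen method. n=6–7.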

[4] = Cytotoxicity against human THP-1 cells assessed as reduction in cell viability measured after 72 hr by MTT assay; type: toxicity, cell-based; details: read-out: TC50
How it was run: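 Undifferentiated THP-1 cells exposed to 0.1–100 μM compound for 72 h. Viability read by MTT reduction at 570 nm. TC50 from concentration–response; three experiments.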

[5] = tested on: Rattus norvegicus; experiment: Antiinflammatory activity against high fat diet fed-induced metaflammation Wistar rat model assessed as reduction in HFD-induced anthropometric alterations by measuring reduction in body weight gain at 20 mg/kg/day, ip administered for 4 weeks; type: functional, organism-based; how it was run: as §1
[6] = tested on: Rattus norvegicus; experiment: as §2, with “standard” for “high”, “fed” for “fed obese”; type: functional, organism-based; how it was run: as §3
[7] = tested on: Rattus norvegicus; experiment: Cardioprotective activity against high fat diet fed-induced metaflammation Wistar rat model assessed as reduction in myocardial damage by measuring reduction in plasma Gal-3level at 20 mg/kg/day, ip administered for 4 weeks by ELISA; type: functional, organism-based
How it was run: (§4)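 Male Wistar rats on HFD or SD for 12 weeks received 20 mg/kg/day i.p. (saline, 2% DMSO, 5% Cremophor-EL) or vehicle for the last 28 days. Circulating IL-1β, TNF-α, BNP and Gal-3 quantified by ELISA in blood collected after sacrifice. n=6–7 per group.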

[8] = tested on: Rattus norvegicus; experiment: (§5) Inhibition of ischemia/reperfusion-induced NLRP3 inflammasome activation in ischemia/reperfusion-induced myocardial injury and standard diet fed Wistar rat model assessed as decrease in NLRP3 protein expression at 20 mg/kg/day, ip administered for 4 weeks followed by excised heart exposed to global ischemia for 30 mins and reperfusion for 120 mins by immunoblot analysis; type: functional, organism-based
How it was run: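 Left ventricles from Langendorff hearts (30 min global ischemia/120 min reperfusion) of HFD or SD rats dosed 20 mg/kg/day i.p. for the final 28 days. Tissue homogenized in RIPA buffer with protease/phosphatase inhibitors. 50 μg protein run on 8% SDS-PAGE and immunoblotted for NLRP3 (1:500), normalized to β-actin by densitometry; n=4 per group.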

[9] = tested on: Rattus norvegicus; experiment: as §5, with “oxidative stress” for “NLRP3 inflammasome activation”, “cardiac MDA level” for “NLRP3 protein expression”, “TBARS assay” for “immunoblot analysis”; type: functional, organism-based
How it was run: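 Same rat diet, dosing and Langendorff ischemia/reperfusion protocol. LV homogenized 10% w/v in 0.9% KCl pH 7.4. Homogenate heated at 100 °C for 15 min with TCA and TBA plus butylated hydroxytoluene, centrifuged, and read at […]. MDA expressed as nmol/g heart tissue, compared with sham hearts perfused for 190 min.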

[10] = Effect on developed LVP recovery in standard diet fed Wistar rat model at 20 mg/kg/day, ip administered for 4 weeks (reference value: 69 +/-4 mmHg); type: toxicity, organism-based; details: in vivo, 672 h
[11] = tested on: Rattus norvegicus; experiment: as §2, with “30” for “10”; type: functional, organism-based; how it was run: as §3
[12] = tested on: Rattus norvegicus; experiment: Antiinflammatory activity against high fat diet fed-induced metaflammation Wistar rat model assessed as reduction in HFD-induced anthropometric alterations by measuring reduction in liver weight at 20 mg/kg/day, ip administered for 4 weeks; type: functional, organism-based; how it was run: as §1
[13] = tested on: Rattus norvegicus; experiment: Antiinflammatory activity against high fat diet fed-induced metaflammation Wistar rat model assessed as reduction in HFD-induced anthropometric alterations by measuring reduction in cardiac somatic index at 20 mg/kg/day, ip administered for 4 weeks; type: functional, organism-based; how it was run: as §1
[14] = Drug metabolism in PBS assessed as half time for compound hydrolysis to 2-(5-(2-Chlorobenzyl)-2-oxo-1,3,4-oxadiazol-3(2H)-yl)acetic acid at 100 uM at pH 7.4 by RP-HPLC analysis; type: ADME
How it was run: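 Compound added from 10 mM DMSO stock to 50 mM PBS, pH 7.4, 37 °C. Sampled over 48 h and quantified by RP-HPLC (phenyl column, 226/254 nm) against external standards of ester and acid.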

[15] = biological target: NACHT, LRR and PYD domains-containing protein 3 (Homo sapiens, UniProt Q96P20); experiment: Inhibition of NLRP3-dependent pyroptosis in PMA-differentiated human THP-1 cells assessed as inhibition of LPS/MSU-induced cell death at 10 uM by LDH assay; type: cell-based
[16] = Effect on Gal-3 level in standard diet fed Wistar rat plasma at 20 mg/kg/day, ip administered for 4 weeks; type: toxicity, organism-based; details: in vivo, 672 h; how it was run: as §4
[17] = Effect on left ventricular end diastolic pressure in standard diet fed Wistar rat model at 20 mg/kg/day, ip administered for 4 weeks (reference value: 3+/-1 mm Hg); type: toxicity, organism-based; details: in vivo, 672 h
[18] = tested on: Rattus norvegicus; experiment: Antiinflammatory activity against high fat diet fed-induced metaflammation Wistar rat model assessed as reduction in HFD-induced metabolic alterations by measuring reduction in plasma glucose level at 20 mg/kg/day, ip administered for 4 weeks by glucometer analysis; type: functional, organism-based
How it was run: (§6)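 Rats fed HFD or SD for 12 weeks, dosed 20 mg/kg/day i.p. in saline/2% DMSO/5% Cremophor-EL during the final 28 days. Serum obtained after sacrifice by centrifuging blood at 2000 x g, 10 min, 4 °C. Glucose read by glucometer; total, HDL and LDL cholesterol and triglycerides measured with commercial kits. n=6–7 per group.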

[19] = tested on: Rattus norvegicus; experiment: Antiinflammatory activity against high fat diet fed-induced metaflammation Wistar rat model assessed as reduction in HFD-induced anthropometric alterations by measuring reduction in heart weight at 20 mg/kg/day, ip administered for 4 weeks; type: functional, organism-based; how it was run: as §1
[20] = Effect on developed LVP recovery in high diet fed obese Wistar rat model at 20 mg/kg/day, ip administered for 4 weeks (reference value: 54 +/-6 mmHg); type: toxicity, organism-based; details: in vivo, 672 h
[21] = Effect on LDH level in standard diet fed Wistar rat plasma at 20 mg/kg/day, ip administered for 4 weeks; type: toxicity, organism-based; details: in vivo, 672 h
[22] = Effect on glyco-metabolic profile in standard diet fed Wistar rat assessed as effect on LDL cholesterol level in plasma at 20 mg/kg/day, ip administered for 4 weeks; type: toxicity, organism-based; details: in vivo, 672 h; how it was run: as §6

Sequence of NACHT, LRR and PYD domains-containing protein 3 (Q96P20 whole entry, the tested form may be a part): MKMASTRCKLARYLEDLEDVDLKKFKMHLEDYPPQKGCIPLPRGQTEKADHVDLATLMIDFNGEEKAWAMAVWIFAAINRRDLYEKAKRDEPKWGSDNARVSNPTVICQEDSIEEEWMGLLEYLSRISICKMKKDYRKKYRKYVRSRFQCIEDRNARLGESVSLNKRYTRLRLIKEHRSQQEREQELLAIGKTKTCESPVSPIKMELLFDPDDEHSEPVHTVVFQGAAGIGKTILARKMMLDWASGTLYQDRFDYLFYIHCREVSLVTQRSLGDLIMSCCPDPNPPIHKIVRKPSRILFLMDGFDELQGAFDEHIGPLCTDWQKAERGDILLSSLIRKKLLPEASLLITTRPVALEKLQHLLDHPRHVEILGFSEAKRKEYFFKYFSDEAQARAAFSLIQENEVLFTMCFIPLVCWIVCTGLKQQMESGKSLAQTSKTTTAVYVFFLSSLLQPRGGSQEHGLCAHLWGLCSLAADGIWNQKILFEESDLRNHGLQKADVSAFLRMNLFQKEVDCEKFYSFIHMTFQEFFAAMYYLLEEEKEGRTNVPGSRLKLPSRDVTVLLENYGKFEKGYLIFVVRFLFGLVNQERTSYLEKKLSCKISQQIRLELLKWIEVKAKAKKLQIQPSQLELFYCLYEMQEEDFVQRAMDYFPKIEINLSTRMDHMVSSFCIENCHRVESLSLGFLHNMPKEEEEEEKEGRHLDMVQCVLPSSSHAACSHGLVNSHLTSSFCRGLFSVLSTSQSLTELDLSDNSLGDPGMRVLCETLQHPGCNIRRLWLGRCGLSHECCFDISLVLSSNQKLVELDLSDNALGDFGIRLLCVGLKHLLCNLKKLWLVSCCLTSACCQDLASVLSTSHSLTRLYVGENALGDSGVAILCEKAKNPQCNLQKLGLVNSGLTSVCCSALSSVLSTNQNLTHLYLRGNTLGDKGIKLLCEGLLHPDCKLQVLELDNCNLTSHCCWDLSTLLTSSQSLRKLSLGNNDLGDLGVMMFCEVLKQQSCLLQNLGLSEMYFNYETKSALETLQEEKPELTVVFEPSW

CCOC(=O)Cn1nc(Cc2ccccc2Cl)oc1=O
Activity [1]: 4 mmHg
Activity [2]: Active
Activity [3]: Active
CC50 at 72 h [4]: 76.5 µM
Activity [5]: inactive
Activity [6]: Active
Activity [7]: Active
inhibition [8]: Active
inhibition [9]: Active
Activity [10]: 65 mmHg
Activity [11]: Active
Activity [12]: Active
Activity [13]: Active
half-life at 100 µM [14]: > 48 h
inhibition [15]: 61.6%
Activity [16]: Non-Toxic
Activity [17]: 3 mmHg
Activity [18]: Active
Activity [19]: Active
Activity [20]: 64 mmHg
Activity [21]: Non-Toxic
Activity [22]: Non-Toxic
